Experimental data taken from ChEMBL document CHEMBL5724801, “EUbOPEN Chemogenomics Library - Multiplex” (2024).
Values joined by “and” are separate entries in the source; they are usually repeats but may differ in a detail not shown here. Equal entries are not always repeated.

What was measured:
[1] = tested on: Fibroblast; assay: Multiplex assay against human fibroblast; assay type: toxicity, cell-based
Procedure, shortened: (§1)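 Compound was added to live cells that had been stained at seeding with Hoechst33342, BioTracker Green Microtubule Cytoskeleton Dye, MitoTracker Red and Annexin V Alexa Fluor 680, and imaging followed on a CQ1 microscope at 37°C and 5% CO2. CellPathfinder machine-learning gating divided cells into Hoechst high-intensity objects or normal cells, normal cells into healthy, pyknosed or fragmented nuclei, and pyknosed cells into mitotic or apoptotic. Tubulin, mitochondrial-mass and membrane-permeability phenotypes are per cents of healthy-nucleus cells.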

[2] = tested on: HEK-293T; assay: Multiplex assay against HEK293T; assay type: toxicity, cell-based; conditions: human; procedure, shortened: as §1
[3] = 12 h, 1 µM, compound concentration 1 uM
[4] = 12 h, 10 µM, compound concentration 10 uM
[5] = 24 h, 1 µM, compound concentration 1 uM
[6] = 24 h, 10 µM, compound concentration 10 uM
[7] = 48 h, 1 µM, compound concentration 1 uM
[8] = 48 h, 10 µM, compound concentration 10 uM

Cc1cc(NC(=O)NCCN2CCC(O)(Cc3ccccc3)CC2)c2ccccc2n1 [PALOSURAN]
Population Apoptotic (%) [1, 3]: 37% and 40%
Population Fragmented Nuclei (%) [1, 3]: 10% and 26%
Population Healthy Nuclei (%) [1, 3]: 77% and 44%
Population Hoechst High Intensity Objects (%) [1, 3]: 2% and 9%
Population Membrane Permeable-Phenotype (%) [1, 3]: 3% and 1%
Population Mitotic Cells (%) [1, 3]: 62% and 59%
Population Normal (%) [1, 3]: 97% and 90%
Population Pyknosed Nuclei (%) [1, 3]: 12% and 28%
Population Tubulin-Different-Phenotype (%) [1, 3]: 19% and 46%
Total Cell Count [1, 3]: 133 and 143
Population Apoptotic (%) [1, 4]: 40% and 41%
Population Fragmented Nuclei (%) [1, 4]: 14% and 28%
Population Healthy Nuclei (%) [1, 4]: 69% and 49%
Population Hoechst High Intensity Objects (%) [1, 4]: 1% and 6%
Population Membrane Permeable-Phenotype (%) [1, 4]: 0% and 3%
Population Mitochondria Different-Phenotype (%) [1, 4]: 13% and 3%
Population Mitotic Cells (%) [1, 4]: 59% and 58%
Population Normal (%) [1, 4]: 98% and 93%
Population Pyknosed Nuclei (%) [1, 4]: 15% and 22%
Population Tubulin-Different-Phenotype (%) [1, 4]: 37% and 51%
Total Cell Count [1, 4]: 178 and 113
Population Apoptotic (%) [1, 5]: 53% and 40%
Population Fragmented Nuclei (%) [1, 5]: 15% and 27%
Population Healthy Nuclei (%) [1, 5]: 73% and 50%
Population Hoechst High Intensity Objects (%) [1, 5]: 2% and 6%
Population Mitochondria Different-Phenotype (%) [1, 5]: 0% and 21%
Population Mitotic Cells (%) [1, 5]: 46% and 60%
Population Normal (%) [1, 5]: 97% and 93%
Population Pyknosed Nuclei (%) [1, 5]: 10% and 22%
Total Cell Count [1, 5]: 129 and 119
Population Apoptotic (%) [1, 6]: 42% and 60%
Population Fragmented Nuclei (%) [1, 6]: 14% and 30%
Population Healthy Nuclei (%) [1, 6]: 77% and 47%
Population Hoechst High Intensity Objects (%) [1, 6]: 1% and 3%
Population Membrane Permeable-Phenotype (%) [1, 6]: 0% and 3%
Population Mitochondria Different-Phenotype (%) [1, 6]: 8% and 1%
Population Mitotic Cells (%) [1, 6]: 57% and 40%
Population Normal (%) [1, 6]: 98% and 96%
Population Pyknosed Nuclei (%) [1, 6]: 8% and 22%
Population Tubulin-Different-Phenotype (%) [1, 6]: 37% and 48%
Total Cell Count [1, 6]: 178 and 117
Population Apoptotic (%) [1, 7]: 50% and 61%
Population Fragmented Nuclei (%) [1, 7]: 16% and 42%
Population Healthy Nuclei (%) [1, 7]: 72% and 44%
Population Hoechst High Intensity Objects (%) [1, 7]: 3% and 7%
Population Membrane Permeable-Phenotype (%) [1, 7]: 0% and 14%
Population Mitotic Cells (%) [1, 7]: 50% and 38%
Population Normal (%) [1, 7]: 96% and 92%
Population Pyknosed Nuclei (%) [1, 7]: 11% and 13%
Total Cell Count [1, 7]: 126 and 149
Population Apoptotic (%) [1, 8]: 55% and 61%
Population Fragmented Nuclei (%) [1, 8]: 19% and 38%
Population Healthy Nuclei (%) [1, 8]: 69% and 44%
Population Hoechst High Intensity Objects (%) [1, 8]: 5% and 2%
Population Membrane Permeable-Phenotype (%) [1, 8]: 0% and 2%
Population Mitochondria Different-Phenotype (%) [1, 8]: 10% and 6%
Population Mitotic Cells (%) [1, 8]: 44% and 38%
Population Normal (%) [1, 8]: 94% and 97%
Population Pyknosed Nuclei (%) [1, 8]: 10% and 16%
Population Tubulin-Different-Phenotype (%) [1, 8]: 36% and 61%
Total Cell Count [1, 8]: 186 and 112
Population Apoptotic (%) [2, 3]: 36% and 48%
Population Fragmented Nuclei (%) [2, 3]: 7% and 9%
Population Healthy Nuclei (%) [2, 3]: 77% and 81%
Population Hoechst High Intensity Objects (%) [2, 3]: 6% and 9%
Population Membrane Permeable-Phenotype (%) [2, 3]: 0%
Population Mitochondria Different-Phenotype (%) [2, 3]: 42% and 57%
Population Mitotic Cells (%) [2, 3]: 63% and 52%
Population Normal (%) [2, 3]: 93% and 90%
Population Pyknosed Nuclei (%) [2, 3]: 14% and 8%
Population Tubulin-Different-Phenotype (%) [2, 3]: 25% and 26%
Total Cell Count [2, 3]: 373 and 326
Population Apoptotic (%) [2, 4]: 38% and 61%
Population Fragmented Nuclei (%) [2, 4]: 5%
Population Healthy Nuclei (%) [2, 4]: 81% and 75%
Population Hoechst High Intensity Objects (%) [2, 4]: 8%
Population Membrane Permeable-Phenotype (%) [2, 4]: 0%
Population Mitochondria Different-Phenotype (%) [2, 4]: 53% and 76%
Population Mitotic Cells (%) [2, 4]: 61% and 38%
Population Normal (%) [2, 4]: 91%
Population Pyknosed Nuclei (%) [2, 4]: 12% and 18%
Population Tubulin-Different-Phenotype (%) [2, 4]: 41% and 42%
Total Cell Count [2, 4]: 461 and 346
Population Apoptotic (%) [2, 5]: 17% and 46%
Population Fragmented Nuclei (%) [2, 5]: 9% and 10%
Population Healthy Nuclei (%) [2, 5]: 78% and 76%
Population Hoechst High Intensity Objects (%) [2, 5]: 6% and 4%
Population Membrane Permeable-Phenotype (%) [2, 5]: 0%
Population Mitochondria Different-Phenotype (%) [2, 5]: 24% and 45%
Population Mitotic Cells (%) [2, 5]: 82% and 53%
Population Normal (%) [2, 5]: 93% and 95%
Population Pyknosed Nuclei (%) [2, 5]: 11% and 13%
Population Tubulin-Different-Phenotype (%) [2, 5]: 19% and 14%
Total Cell Count [2, 5]: 511 and 343
Population Apoptotic (%) [2, 6]: 35% and 51%
